Here are results for six compounds from ChEMBL document CHEMBL1131833, “Synthesis and cytotoxic activity of N-(2-pyridylsulfenyl)urea derivatives. A new class of potential antineoplastic agents” (Bioorg Med Chem Lett, 1999).

Common to all, as to format: functional, cell-based
For test [1], the system named is CCRF-CEM. In words: Cytotoxicity against CCRF-CEM lymphocytic leukemia cell line. The following applies: Homo sapiens. In outline:
(§1)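 Growth inhibition read by cell counting after 3 days of continuous exposure to 100, 10, 1, 0.1 or 0.01 µM compound. Parallel cultures counted daily to confirm exponential growth. IC50 from the counts; where inhibition stayed low across the range, reported as > highest tested concentration.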

Test [2] deals with Calu-1. The experiment in a line: Cytotoxicity against HTB-54 lung carcinoma cell line. The following applies: Homo sapiens. In outline:
as §1

Test [3] relates to HT-29. The experiment in a line: Cytotoxicity against HT-29 colon carcinoma cell line. The conditions noted are these: Homo sapiens. In outline:
as §1

Test [4] has as its system K562. The experiment in a line: Cytotoxicity against K-562 myelocytic leukemia cell line. The following applies: Homo sapiens. In outline:
as §1

Test [5] concerns MEL-AC cell line. In words: Cytotoxicity against MEL-AC melanoma cell line. The following applies: Homo sapiens. In outline: as §1
The species entered for test [6] is Homo sapiens. The experiment in a line: Cytotoxicity against normal PMBC cells in clonogenic assay. In outline: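 Human peripheral blood mononuclear cells at 2.0-2.5 ×10^6 cells/mL in Iscove's medium. Clonogenic methylcellulose culture (0.9% final) with 30% fetal calf serum, 10% PHA-LCM and 6 U recombinant human erythropoietin plus compound, 14 days at 37°C. Colonies counted; at least 3 independent experiments, each in triplicate, per compound and concentration.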

By IC50 is commonly meant the concentration needed to halve the response being measured. A high value points to weaker potency. Consider `CCOC(=O)c1cccnc1SNC(=O)Nc1ncccn1`, for which the IC50 in test [1] is 15 µM; in test [2], 1.8 µM; in test [3], 4.8 µM; in test [4], 1 µM; in test [5] it was 34 µM; in test [6], 13.6 µM.

With `CCOC(=O)c1cccnc1S(=O)(=O)NC(=O)Nc1ccc(Cl)cc1`, the IC50 in test [1] is 4.3 µM; in test [2] it was > 100 µM; in test [3] it was > 100 µM; in test [4], 14 µM; in test [5], > 100 µM.

For the compound `CCOC(=O)c1cccnc1S(=O)(=O)NC(=O)Nc1ncccn1`, the IC50 in test [1] was 3.5 µM; in test [2], 1.6 µM; in test [3], > 100 µM; in test [4], 53 µM; in test [5] it was 1.2 µM.

With `CCOC(=O)c1cccnc1SNC(=O)Nc1nc(OC)cc(OC)n1`, the IC50 in test [1] was determined as 0.7 µM; in test [2], 74 µM; in test [3] it was 96 µM; in test [4], 43 µM; in test [5], 43 µM.

Consider `CCOC(=O)c1cc([N+](=O)[O-])cnc1SNC(=O)Nc1ncccn1`, for which the IC50 was 1.5 µM in test [1]; 14 µM in test [2]; > 100 µM in test [3]; 0.2 µM in test [4]; 0.2 µM in test [5].

`COc1cccc2c1C(=O)c1c(O)c3c(c(O)c1C2=O)C[C@@](O)(C(=O)CO)C[C@@H]3O[C@H]1C[C@H](N)[C@H](O)[C@H](C)O1` [DOXORUBICIN]: the IC50 was found to be 1.1 µM in test [2]; 0.7 µM in test [3]; 1 µM in test [4]; 1.2 µM in test [5]; 39.4 µM in test [6].
